Here are results for 20 molecules from ChEMBL document CHEMBL4028872, “Structure-Activity Relationship, Pharmacological Characterization, and Molecular Modeling of Noncompetitive Inhibitors of the Betaine/γ-Aminobutyric Acid Transporter 1 (BGT1)” (J Med Chem, 2017).

Structures are written as SMILES. A value given as a limit tells only on which side of the number the result lay.

Holding throughout (type): cell-based
The target of assay [1] is Sodium- and chloride-dependent GABA transporter 1 (Homo sapiens, UniProt P30531). Particulars: read-out: IC50.
Sodium- and chloride-dependent GABA transporter 1 (Homo sapiens, UniProt P30531), sequence (P30531 whole entry): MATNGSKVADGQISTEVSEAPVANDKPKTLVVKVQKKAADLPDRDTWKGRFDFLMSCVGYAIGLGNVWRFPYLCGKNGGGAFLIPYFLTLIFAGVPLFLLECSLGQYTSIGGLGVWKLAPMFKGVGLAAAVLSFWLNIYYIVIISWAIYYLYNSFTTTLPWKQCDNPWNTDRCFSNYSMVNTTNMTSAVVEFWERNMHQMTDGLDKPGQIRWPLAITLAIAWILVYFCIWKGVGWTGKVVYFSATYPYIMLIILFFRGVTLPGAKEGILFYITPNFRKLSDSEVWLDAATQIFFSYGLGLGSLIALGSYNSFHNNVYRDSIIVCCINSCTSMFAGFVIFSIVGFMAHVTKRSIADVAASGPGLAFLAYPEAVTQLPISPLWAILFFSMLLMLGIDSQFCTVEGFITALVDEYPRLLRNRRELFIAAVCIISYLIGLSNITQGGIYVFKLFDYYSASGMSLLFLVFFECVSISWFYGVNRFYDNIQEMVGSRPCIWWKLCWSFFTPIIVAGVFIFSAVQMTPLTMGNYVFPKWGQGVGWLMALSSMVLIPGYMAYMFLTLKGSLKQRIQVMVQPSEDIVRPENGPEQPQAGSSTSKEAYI
The target in assay [2] is T1, Sodium- and chloride-dependent betaine transporter (Homo sapiens, UniProt P48065).
T1 sequence (P48065 whole entry): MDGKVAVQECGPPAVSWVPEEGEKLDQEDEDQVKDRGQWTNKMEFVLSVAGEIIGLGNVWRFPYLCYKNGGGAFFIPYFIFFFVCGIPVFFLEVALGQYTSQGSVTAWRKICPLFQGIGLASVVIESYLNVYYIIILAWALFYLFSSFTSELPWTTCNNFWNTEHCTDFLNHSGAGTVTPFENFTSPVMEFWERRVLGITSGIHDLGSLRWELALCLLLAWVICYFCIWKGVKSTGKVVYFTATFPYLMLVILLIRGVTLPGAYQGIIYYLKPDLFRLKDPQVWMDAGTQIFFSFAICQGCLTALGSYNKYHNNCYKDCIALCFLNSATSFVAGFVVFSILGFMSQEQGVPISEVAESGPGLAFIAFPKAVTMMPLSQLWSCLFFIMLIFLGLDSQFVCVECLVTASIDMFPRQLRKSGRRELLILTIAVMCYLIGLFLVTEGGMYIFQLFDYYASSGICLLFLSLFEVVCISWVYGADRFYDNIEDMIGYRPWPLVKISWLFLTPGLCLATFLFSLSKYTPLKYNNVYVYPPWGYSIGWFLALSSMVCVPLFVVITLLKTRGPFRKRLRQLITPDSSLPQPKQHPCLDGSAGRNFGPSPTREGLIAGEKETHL
The experiment in a line: Inhibition of human BGT1 expresses in tsA201 cells assessed as reduction in [3H]GABA uptake after 3 mins by scintillation counting method. Particulars: read-out: IC50. In outline:
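tsA201 cells transiently transfected with wild-type or mutant human BGT1 (PolyFect) were plated about 24 h before assay. Three ice-cold washes followed, then scintillation counting.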

Assay [3] addresses T2, Sodium- and chloride-dependent GABA transporter 2 (Homo sapiens, UniProt Q9NSD5).
T2 sequence (Q9NSD5 whole entry): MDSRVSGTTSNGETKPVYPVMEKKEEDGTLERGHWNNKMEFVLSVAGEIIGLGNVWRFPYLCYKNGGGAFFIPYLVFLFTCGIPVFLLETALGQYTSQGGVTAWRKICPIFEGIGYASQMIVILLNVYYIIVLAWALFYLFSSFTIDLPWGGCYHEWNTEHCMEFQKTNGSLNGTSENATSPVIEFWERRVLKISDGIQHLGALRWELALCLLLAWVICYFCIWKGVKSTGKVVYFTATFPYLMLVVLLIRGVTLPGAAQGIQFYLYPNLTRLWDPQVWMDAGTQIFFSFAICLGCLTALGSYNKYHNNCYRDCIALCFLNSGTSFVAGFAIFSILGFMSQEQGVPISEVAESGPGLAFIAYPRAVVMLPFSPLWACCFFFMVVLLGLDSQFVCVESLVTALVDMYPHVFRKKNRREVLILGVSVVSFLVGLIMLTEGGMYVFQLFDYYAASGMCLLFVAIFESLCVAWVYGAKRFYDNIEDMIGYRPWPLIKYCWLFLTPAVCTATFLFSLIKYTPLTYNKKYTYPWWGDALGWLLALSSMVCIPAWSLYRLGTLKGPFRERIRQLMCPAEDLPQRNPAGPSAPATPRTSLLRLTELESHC
The assay is described as follows: Inhibition of human GAT2 expresses in tsA201 cells assessed as reduction in [3H]GABA uptake after 3 mins by scintillation counting method. To be noted: read-out: IC50. In outline: (§1)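 Wild-type human GAT transiently expressed in tsA201 cells via pcDNA5/FRT and PolyFect. Uptake of 30 nM [3H]GABA was run for 3 min at 37 °C in HBSS/20 mM HEPES with 1 mM CaCl2 and 1 mM MgCl2, pH 7.4, across a range of test concentrations. Ice-cold washes were followed by scintillation counting. IC50 was obtained by sigmoidal variable-slope fitting, reported as mean pIC50 ± S.E.M.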

In assay [4] the target is T3, Sodium- and chloride-dependent GABA transporter 3 (Homo sapiens, UniProt P48066).
T3 sequence (P48066 whole entry): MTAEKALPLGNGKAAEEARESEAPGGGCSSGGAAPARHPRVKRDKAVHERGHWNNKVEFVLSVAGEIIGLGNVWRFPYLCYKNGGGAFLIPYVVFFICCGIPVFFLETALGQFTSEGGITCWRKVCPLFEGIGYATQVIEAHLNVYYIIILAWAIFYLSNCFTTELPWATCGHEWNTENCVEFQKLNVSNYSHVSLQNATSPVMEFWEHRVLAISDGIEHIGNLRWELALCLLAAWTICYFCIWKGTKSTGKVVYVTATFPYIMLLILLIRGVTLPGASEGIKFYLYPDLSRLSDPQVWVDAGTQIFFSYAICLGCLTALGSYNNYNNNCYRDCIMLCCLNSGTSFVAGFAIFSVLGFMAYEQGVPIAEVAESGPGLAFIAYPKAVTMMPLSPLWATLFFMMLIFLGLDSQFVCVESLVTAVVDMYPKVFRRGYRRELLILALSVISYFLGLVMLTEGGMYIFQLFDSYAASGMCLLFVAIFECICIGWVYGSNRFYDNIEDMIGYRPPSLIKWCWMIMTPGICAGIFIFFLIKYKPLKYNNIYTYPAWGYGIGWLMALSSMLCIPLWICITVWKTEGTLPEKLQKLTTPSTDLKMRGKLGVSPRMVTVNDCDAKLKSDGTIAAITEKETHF
The experiment in a line: Inhibition of human GAT3 expresses in tsA201 cells assessed as reduction in [3H]GABA uptake after 3 mins by scintillation counting method. Particulars: read-out: IC50. The gist of the method:
as §1

The target in the next assay is T4, GABA transporter 2 (Mus musculus, UniProt P31651).
T4 sequence (P31651 whole entry): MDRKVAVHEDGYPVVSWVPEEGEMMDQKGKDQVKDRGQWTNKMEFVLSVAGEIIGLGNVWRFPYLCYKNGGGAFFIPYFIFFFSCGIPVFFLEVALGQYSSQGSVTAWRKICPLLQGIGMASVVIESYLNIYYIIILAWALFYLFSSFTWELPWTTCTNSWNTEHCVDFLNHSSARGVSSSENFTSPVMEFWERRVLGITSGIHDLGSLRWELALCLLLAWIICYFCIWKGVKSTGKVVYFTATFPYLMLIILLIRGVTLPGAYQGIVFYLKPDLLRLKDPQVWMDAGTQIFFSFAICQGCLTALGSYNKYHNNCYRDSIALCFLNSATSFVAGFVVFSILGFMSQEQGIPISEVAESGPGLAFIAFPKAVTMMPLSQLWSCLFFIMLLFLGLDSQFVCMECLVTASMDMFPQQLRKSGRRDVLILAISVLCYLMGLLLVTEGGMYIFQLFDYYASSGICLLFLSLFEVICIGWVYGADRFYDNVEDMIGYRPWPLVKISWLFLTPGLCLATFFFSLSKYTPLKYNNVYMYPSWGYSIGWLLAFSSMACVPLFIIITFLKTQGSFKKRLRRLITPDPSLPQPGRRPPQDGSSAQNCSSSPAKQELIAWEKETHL
The assay is described as follows: Inhibition of mouse BGT1 expressed in HEK293 cells assessed as reduction in [3H]GABA uptake after 3 mins by scintillation counting method. Particulars: read-out: IC50. In outline: (§2)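 HEK293 lines stably expressing a single mouse GAT subtype, kept under blasticidin-S (5 µg/mL) selection. Cells were assayed about 24 h after plating with 30 nM [3H]GABA plus varying compound concentrations for 3 min at 37 °C in HBSS buffered with 20 mM HEPES (1 mM CaCl2, 1 mM MgCl2, pH 7.4). Cells were washed ice-cold and radioactivity counted. IC50 came from sigmoidal variable-slope fits.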

The next assay concerns the target T5, GABA transporter 3 (Mus musculus, UniProt P31649).
T5 sequence (P31649 whole entry): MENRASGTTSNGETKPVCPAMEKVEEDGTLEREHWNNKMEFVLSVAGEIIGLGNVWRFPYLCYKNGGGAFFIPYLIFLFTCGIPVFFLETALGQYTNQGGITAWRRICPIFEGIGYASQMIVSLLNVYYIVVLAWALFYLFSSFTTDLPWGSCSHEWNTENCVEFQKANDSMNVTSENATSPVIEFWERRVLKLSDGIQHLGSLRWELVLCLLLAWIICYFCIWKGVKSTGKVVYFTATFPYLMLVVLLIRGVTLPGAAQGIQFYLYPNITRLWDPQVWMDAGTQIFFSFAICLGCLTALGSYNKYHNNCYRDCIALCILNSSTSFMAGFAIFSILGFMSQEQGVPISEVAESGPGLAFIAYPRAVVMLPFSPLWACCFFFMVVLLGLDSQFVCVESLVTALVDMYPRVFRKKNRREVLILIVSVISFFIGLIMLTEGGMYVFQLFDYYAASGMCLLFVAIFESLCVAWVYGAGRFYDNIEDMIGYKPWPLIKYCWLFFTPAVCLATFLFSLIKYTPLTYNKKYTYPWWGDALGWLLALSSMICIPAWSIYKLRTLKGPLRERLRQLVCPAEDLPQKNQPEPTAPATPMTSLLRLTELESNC
The experiment in a line: Inhibition of mouse GAT2 expressed in HEK293 cells assessed as reduction in [3H]GABA uptake after 3 mins by scintillation counting method. The gist of the method:
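HEK293 cells stably expressing mouse GAT2 were kept under blasticidin-S (5 µg/mL) selection. Ice-cold washes preceded scintillation counting. IC50 came from a variable-slope sigmoidal fit.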

Assay [5] deals with Sodium- and chloride-dependent GABA transporter 1 (Mus musculus, UniProt P31648). The assay is described as follows: Inhibition of mouse GAT1 expressed in HEK293 cells assessed as reduction in [3H]GABA uptake after 3 mins by scintillation counting method. In outline:
as §2

For orientation: IC50 means the point on the concentration scale where inhibition reaches its midpoint. For `CCOc1ccccc1C(=O)NC1CCN(Cc2ccccc2)CC1`, the IC50 is greater than 500 µM in assay [1], 180 µM in assay [2], greater than 500 µM in assay [3] and greater than 500 µM in assay [4].

In the case of `N#Cc1ccccc1CN1CCC(NC(=O)c2ccc(Cl)cc2Cl)CC1`, the IC50 in assay [1], in assay [2], in assay [3] and in assay [4] was greater than 50 µM throughout.

On to `COc1cccc(C(=O)NC2CCN(Cc3ccccc3)CC2)c1OC`, for which the IC50 is greater than 500 µM in assay [1], 91 µM in assay [2], greater than 500 µM in assay [3] and greater than 500 µM in assay [4].

`O=C(OC1CCN(Cc2ccccc2)CC1)c1ccccc1`: the results for the IC50 (in assay [1]; at GABA transporter 2; at GABA transporter 3) were greater than 1000 µM, 106 µM and 349 µM, respectively.

For `O=C(NC1CCN(Cc2ccccc2)CC1)c1cccc(C(F)(F)F)c1`, the IC50 is greater than 500 µM in assay [1], 170 µM in assay [2], greater than 500 µM in assay [3] and greater than 500 µM in assay [4].

Regarding `O=C(NC1CCN(Cc2ccccn2)CC1)c1ccc(Cl)cc1Cl`, the 50% inhibitory concentration (IC50) in assay [1], in assay [2], in assay [3] and in assay [4] was greater than 1000 µM throughout.

As for `CCCN1CCC(NC(=O)c2ccc(Cl)cc2Cl)CC1`, the IC50 in assay [1], in assay [2], in assay [3] and in assay [4] was greater than 1000 µM each time.

For `O=C(NC1CCN(Cc2ccc3ccccc3n2)CC1)c1ccc(Cl)cc1Cl`, the IC50 in assay [1], in assay [2], in assay [3] and in assay [4] was greater than 50 µM throughout.

For `N#CCCCN1CCC(NC(=O)c2ccc(Cl)cc2Cl)CC1`, the IC50 in assay [1], in assay [2], in assay [3] and in assay [4] was greater than 1000 µM in each case.

Turning to `O=C(NC1CCN(Cc2cccc(F)c2)CC1)c1ccc(Cl)cc1Cl`, the IC50 in assay [5] is greater than 1000 µM; on GABA transporter 2, 34 µM; at GABA transporter 3, greater than 1000 µM.

Take `O=C(NC1CCN(Cc2cccc(OC(F)(F)F)c2)CC1)c1ccc(Cl)cc1Cl`: the results for the IC50 (in assay [5]; on GABA transporter 2; on GABA transporter 3) were greater than 1000 µM, 160 µM and greater than 1000 µM, respectively.

For the molecule `O=C(NC1CCN(Cc2ccccc2)CC1)c1ccncc1`, the figures for the concentration for half-maximal inhibition (IC50) (in assay [5]; at GABA transporter 2; at GABA transporter 3) were greater than 1000 µM, 1150 µM and greater than 1000 µM, respectively.

For the molecule `O=C(NC1CCN(Cc2cccc(Cl)c2)CC1)c1ccc(Cl)cc1Cl`, the concentration for half-maximal inhibition (IC50) (in assay [5]; on GABA transporter 2; at GABA transporter 3) was greater than 300 µM throughout.

Consider `O=C(OC1CCN(Cc2ccccc2)CC1)c1ccc(Cl)cc1Cl`, for which the concentration for half-maximal inhibition (IC50) (in assay [1]; on GABA transporter 2; at GABA transporter 3) was greater than 1000 µM each time.

With `Clc1ccc(CNC2CCN(Cc3ccccc3)CC2)c(Cl)c1`, the IC50 in assay [1] was greater than 400 µM; on GABA transporter 2, 112 µM; at GABA transporter 3, greater than 400 µM.

Consider `O=C(NC1CCN(Cc2ccc(OC(F)(F)F)cc2)CC1)c1ccc(Cl)cc1Cl`, for which the IC50 (in assay [5]; on GABA transporter 2; on GABA transporter 3) was greater than 1000 µM each time.

With `COc1cccc(CN2CCC(NC(=O)c3ccc(Cl)nc3)CC2)c1`, the IC50 was greater than 1000 µM in assay [5], 115 µM on GABA transporter 2 and 540 µM on GABA transporter 3.

For the molecule `COc1cc(CN2CCC(NC(=O)c3ccc(Cl)cc3Cl)CC2)cc(OC)c1`, the IC50 is greater than 1000 µM in assay [5], 30 µM on GABA transporter 2 and 1200 µM at GABA transporter 3.

With `COc1cccc(CN2CCC(NC(=O)c3cccnc3)CC2)c1`, the IC50 (in assay [5]; on GABA transporter 2; on GABA transporter 3) was greater than 1000 µM throughout.

Regarding `O=C(NC1CCN(Cc2cccc(OCCO)c2)CC1)c1ccc(Cl)nc1Cl`, the IC50 (in assay [5]; at GABA transporter 2; on GABA transporter 3) was greater than 300 µM each time.
